Screening data deposited in PubChem BioAssay by several laboratories.
Sampled rows, rich in hits. Any-hit rate of the full collection: about 2.4%.
Tb hexokinase – blocks Trypanosoma brucei hexokinase 1 activity | recombinant TbHK1, G6PDH-coupled NADH A340 | inhibition, % at 10 µM | 220,000 compounds, 0.11% hits;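 active means inhibition of 50% or more in the single-dose primary screen; inactive means inhibition below 50%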
EP2 antag – EP2 receptor (human) inhibition; P43116; C6 glioma cells expressing human EP2, cAMP TR-FRET; cells stimulated with saturating PGE2; inhibition, % at 25 µM; 260,000 compounds, 0.52% hits;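 active means percent inhibition above 40 after rounding to a whole number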;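 further: rat C6 glioma host cells with rolipram phosphodiesterase inhibitor present; the protocol text gives 20 µM as final concentration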
Target sequence (P43116 whole entry, looked up): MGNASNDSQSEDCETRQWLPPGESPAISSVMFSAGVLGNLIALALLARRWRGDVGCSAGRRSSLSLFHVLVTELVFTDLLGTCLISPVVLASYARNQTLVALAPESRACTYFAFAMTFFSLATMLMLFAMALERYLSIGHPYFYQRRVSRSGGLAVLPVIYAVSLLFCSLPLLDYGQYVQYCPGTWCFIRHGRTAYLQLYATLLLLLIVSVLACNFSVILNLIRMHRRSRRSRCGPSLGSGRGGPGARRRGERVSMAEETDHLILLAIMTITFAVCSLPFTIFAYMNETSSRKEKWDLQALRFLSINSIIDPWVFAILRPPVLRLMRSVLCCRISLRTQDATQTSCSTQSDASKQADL
MT stabilize HCS – stabilizes microtubules in HeLa cells; HeLa tubulin immunostaining HCS, 24 h; share of cells brighter than vehicle mean+2SD; % tubulin-high responders, % at 10 µM; 200,000 compounds, 0.83% hits; AID 2205;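 active means plate Z-score above 3 for both tubulin-high and condensed-nucleus cell shares, with cell loss under 80%, at 10 µM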;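 further: anti alpha tubulin signal scored within the nucleus-defined area of each cell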
b-catenin transl – alters nuclear translocation of beta-catenin in HeLa cells; AID 1665; immunofluorescence imaging; 190,000 compounds, 0.3% hits; nuclear translocation activity, % at 5 µM;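 active means nuclear translocation activity above 50% at 5 µM, with a well cell count of 50 or more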;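 further: per-cell ratio of nuclear to cytoplasmic median beta-catenin stain intensity; plate controls were DMSO negative control for no effect and GSK-3 inhibitor IX positive control for full effect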
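Signal – beta-catenin immunofluorescence imaging with DAPI · Test system – human HeLa cell line · Dosing – 5 µM primary single dose, 0.1% DMSO, 0.02–20 µM confirmation series · Measure – % activation, nuclear-to-cytoplasmic median beta-catenin signal ratio per cell · Incubation – 24 h compound exposure at 37°C, 5% CO2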
HMGR II inh – inhibitors of class II HMG-CoA reductase from Enterococcus faecalis; 190,000 compounds, 0.41% hits; purified E. faecalis HMGR, NADPH absorbance 340 nm kinetic; inhibition, % at 10 µM; AID 1066;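 active means inhibition above a set limit, the median over all tested compounds plus 3 SD, cut at about 9.5% in these data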;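 further: enzyme runs in reverse so mevalonate oxidation gives rising NADPH absorbance; 0% = complete reaction with DMSO and 100% = background rate lacking mevalonate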
EP2 mod – modulates human prostaglandin E2 receptor EP2 signaling; induction, % at 25 µM; 260,000 compounds, 0.83% hits; EP2-expressing cells, cAMP HTRF FRET, PGE2 co-stimulation; P43116; AID 940;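 active means compounds whose cAMP rise, as percent of the full-agonist control response, exceeds 60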;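 further: rat C6 glioma line stably carrying human EP2 under a CMV promoter; the protocol text gives 20 µM as final concentration; 100% = response of wells given 1 µM PGE2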
* hit, by the source's call; ! = repeats disagree.

Cc1ccc(N(CC(=O)N2CCOCC2)S(=O)(=O)c2ccccc2)cc1 was read as Tb hexokinase 3, EP2 antag 8, MT stabilize HCS 4, b-catenin transl 0, HMGR II inh 12* and EP2 mod 28.
Screening CCOC(=O)c1ccccc1NC(=O)CSc1nnnn1C1CCCCC1 returned Tb hexokinase 11, EP2 antag 3, MT stabilize HCS 5, b-catenin transl 1, HMGR II inh 5 and EP2 mod 64*!.
For COc1ccc(Cc2nc3c4cnn(Cc5ccccc5)c4ncn3n2)cc1OC the results were EP2 antag 8 and EP2 mod 21.
For COc1ccccc1C1(NC(=O)C2C3C=CC4(CN(C(C)C)C(=O)C24)O3)CCCC1 (stereo not given) the results were EP2 antag 2 and EP2 mod -42.
CCc1[nH]nc2c1C(c1ccc(F)cc1F)C(C#N)=C(N)O2 (stereo not given) was read as EP2 antag 15 and EP2 mod -62.
Screening CCn1c(SCC(=O)Nc2ccc(C(=O)OC)cc2)nc2sc3c(c2c1=O)CCC3 returned EP2 antag 4 and EP2 mod -85.
For COc1cccc(C2=NN(C(=O)c3ccccc3)C(O)(C(F)(F)F)C2)c1 (stereo not given) the results were Tb hexokinase 2, MT stabilize HCS 2, b-catenin transl 0, HMGR II inh -2 and EP2 mod 64*.
Screening CCOc1ccccc1CN1CCc2c(nc(N3CC(C)OC(C)C3)[nH]c2=O)C1 (stereo not given) returned EP2 mod -8.
Screening N#Cc1cn(Cc2ccccc2)c2ccccc12 returned Tb hexokinase 5, EP2 antag 6, MT stabilize HCS 3, HMGR II inh -1 and EP2 mod 63*.
`Cc1ccc(N=C(N)N=C(N)N)cc1` gave Tb hexokinase -7, EP2 antag 7, b-catenin transl 0 and EP2 mod 1.
Screening Oc1c(CN2CCN(c3ccccc3)CC2)cc(Br)c2cccnc12 returned Tb hexokinase -7, EP2 antag 41*!, b-catenin transl 0 and EP2 mod 15.
Cc1ccc(OCC(=O)N/N=C\c2c(C)n(C)c3ccccc23)c([N+](=O)[O-])c1 was read as Tb hexokinase -29, EP2 antag 9, MT stabilize HCS 47*, b-catenin transl 3, HMGR II inh -3 and EP2 mod -14.
`Cc1cccc(NC(=O)CSc2nc3ccccc3n2CC(=O)N2CCCC2)c1C` gave EP2 antag 12 and EP2 mod 16.
Screening O=C1/C(=C/c2cccnc2)SC(=S)N1CCc1ccccc1 returned Tb hexokinase -16, EP2 antag 13, b-catenin transl 1 and EP2 mod 15.
Screening O=C1COc2ccc(N3C(=O)C=CC3=O)cc2N1 returned Tb hexokinase -1, EP2 antag 46*, MT stabilize HCS 5, b-catenin transl 1, HMGR II inh 6 and EP2 mod -34.
`O=C(CN1CCOCC1)Nc1sc2c(c1C(=O)c1cccc(F)c1)CCC2` gave EP2 antag 10 and EP2 mod 68*.
O=C(O)c1ccc(/C=C2\SC(=S)N(Nc3ccccc3)C2=O)cc1 was read as Tb hexokinase -1, EP2 antag 6, b-catenin transl 0 and EP2 mod -22.
For CCOC(=O)C1CCCN(c2nc(C)nc3c2oc2ccccc23)C1 (stereo not given) the results were Tb hexokinase -17, EP2 antag 8, MT stabilize HCS 5, b-catenin transl -3, HMGR II inh -4 and EP2 mod -11.
For COc1ccc(N=c2oc3c(OC)cccc3cc2C(=O)NC2CCCC2)cc1 the results were EP2 antag 5 and EP2 mod 79*.
For Cc1ccc(C)c(OCC(=O)Nc2ccc3c(c2)OCO3)c1C the results were Tb hexokinase -1, EP2 antag 7, MT stabilize HCS 23*, HMGR II inh -2 and EP2 mod 29.
Screening COc1ccc2[nH]c3nc(SCC(=O)N4CCCCC4)nnc3c2c1 returned EP2 antag 9 and EP2 mod -14.
C[C@]12CC[C@@H]3c4ccc(O)cc4CC[C@H]3[C@@H]1C[C@@H](O)[C@@H]2O was read as Tb hexokinase 1, EP2 antag 17, MT stabilize HCS 6, b-catenin transl -1, HMGR II inh 0 and EP2 mod -30.
COCCNC(=O)c1cn(C[C@@H]2CCCN(C(=O)c3cnc(C)cn3)C2)nn1 was read as EP2 antag 3 and EP2 mod -9.
CN(Cc1ccccc1)CC(O)c1ccc2c(c1)CCCN2S(C)(=O)=O (stereo not given) was read as EP2 antag 12 and EP2 mod -44.
Screening Cc1ccc(S(=O)(=O)n2[nH]c(=O)cc2NC(=O)c2cccs2)cc1 returned Tb hexokinase -5, EP2 antag 3, MT stabilize HCS 3, b-catenin transl -3, HMGR II inh 11* and EP2 mod -15.
COc1ccc(C(=O)Nn2c(Cc3cccs3)nc3ccccc3c2=O)cc1 was read as EP2 antag 13 and EP2 mod -12.
For O=C(Cn1cccc1C(=O)c1ccccc1)NCc1ccco1 the results were Tb hexokinase -7, EP2 antag 22, MT stabilize HCS 5, b-catenin transl 2, HMGR II inh 14* and EP2 mod 30.
Screening Cc1ccsc1C(C(=O)NC1CCCC1)N(C(=O)c1csnn1)c1ccc(F)cc1 (stereo not given) returned EP2 antag 7 and EP2 mod 2.
For CCOc1ccc(C(=O)N/N=C/c2cc([N+](=O)[O-])cs2)cc1 the results were Tb hexokinase -12, EP2 antag 6, MT stabilize HCS 3, b-catenin transl 0, HMGR II inh -3 and EP2 mod -14.
Cc1nc(NC(=O)/C=C/c2ccco2)sc1C was read as Tb hexokinase -10, EP2 antag 4, MT stabilize HCS 16*, b-catenin transl -3, HMGR II inh -9 and EP2 mod -5.
Screening COc1ccc(-c2cc(-c3cccs3)nc(OC)c2C#N)cc1OC returned Tb hexokinase -29, EP2 antag 3, MT stabilize HCS 9.6*, b-catenin transl 50*, HMGR II inh -8 and EP2 mod 25.
Screening CCOC(=O)CSc1nc2c(C)cccc2cc1CC returned EP2 antag 10 and EP2 mod 73*.
For Cn1c(Cl)c(C(=O)Nc2ccc(Cl)cc2)c2ccccc21 the results were Tb hexokinase -7, EP2 antag 6, MT stabilize HCS 28*, b-catenin transl 6, HMGR II inh -2 and EP2 mod 17.
